Assay [1] concerns L02. The assay is described as follows: Antiproliferative activity against human L02 cells after 72 hrs by MTT assay. It counts as cell-based. Conditions: L02, 72 h. In short, it runs like this: (§1)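 A549, HeLa, HepG2 and normal liver L02 cells kept in DMEM with 10% FBS at 37 °C under 5% CO2. Plated at 5×10^3 cells/well for 24 h, then treated with graded concentrations for 72 h. Viability measured by MTT reduction (5 h), formazan dissolved in DMSO and read at 570 nm. Three repeats.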
For orientation: Tetrazolium dyes change colour on reduction, which living cells bring about.

In assay [2] the test system is HeLa. The assay is described as follows: Antiproliferative activity against human HeLa cells after 72 hrs by MTT assay. The assay is classed as functional, cell-based. The essentials: as §1
Assay [3] has as its system MDA-MB-231. In words: Antiproliferative activity against human MDA-MB-231 cells after 72 hrs by MTT assay. It counts as functional, cell-based. The following applies: MDA-MB-231, 72 h. The essentials: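 MDA-MB-231 cells grown in DMEM with 10% FBS and penicillin/streptomycin at 37 °C under 5% CO2. Seeded at 5×10^3 cells/well for 24 h, then exposed to compound across a concentration range for 72 h. MTT (5 mg/mL in PBS) added for 5 h, formazan dissolved in DMSO, absorbance read at 570 nm. Three repeats.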

The subject of assay [4] is A549. The assay is described as follows: Antiproliferative activity against human A549 cells after 72 hrs by MTT assay. The assay is classed as functional, cell-based. The following applies: A549, 72 h. In short, it runs like this: as §1
Assay [5] has as its system HepG2. The assay is described as follows: Antiproliferative activity against human HepG2 cells after 72 hrs by MTT assay. The assay is classed as functional, cell-based. Conditions: HepG2, 72 h. In short, it runs like this: as §1

Our source for the IC50 values is ChEMBL document CHEMBL4257580, “Tanshinone-IIA-Based Analogues of Imidazole Alkaloid Act as Potent Inhibitors To Block Breast Cancer Invasion and Metastasis in Vivo” (J Med Chem, 2018).

pIC50: −log10 of the molar value. Where only a bound is given, the exact number is not on record here.

For orientation: pIC50 means the negative decadic logarithm of the IC50, by convention in mol/L. Lower therefore signals a high IC50.

Take `Cc1coc2c3ccc4c(c3c3[nH]c(-c5cccc(C(F)(F)F)c5)nc3c12)CCCC4(C)C`: the negative logarithm of the IC50 (pIC50) is 4.26 in assay [1]; 4.16 in assay [2]; 4.28 in assay [3]; 4.50 in assay [4]; 4.36 in assay [5].

Consider `Cc1coc2c3ccc4c(c3c3[nH]c(-c5ccc([N+](=O)[O-])cc5)nc3c12)CCCC4(C)C`, for which the pIC50 in assay [1] was less than 3.52; in assay [2], 3.80; in assay [3], 4.51; in assay [4], 4.60; in assay [5] it was 4.51.

`COc1cccc2c1C(=O)c1c(O)c3c(c(O)c1C2=O)C[C@@](O)(C(=O)CO)C[C@@H]3O[C@H]1C[C@H](N)[C@H](O)[C@H](C)O1` [DOXORUBICIN]: the pIC50 in assay [1] is 5.44; in assay [2], 5.06; in assay [3], 5.07; in assay [4] it was 5.47; in assay [5] it was 5.37.

As to `COc1cccc(-c2nc3c([nH]2)c2c4c(ccc2c2occ(C)c32)C(C)(C)CCC4)c1`, the pIC50 in assay [1] was less than 3.52; in assay [2] it was 4.17; in assay [3], 4.28; in assay [4], 4.40; in assay [5] it was 4.55.

As to `COc1ccccc1-c1nc2c([nH]1)c1c3c(ccc1c1occ(C)c21)C(C)(C)CCC3`, the pIC50 is 4.06 in assay [1]; less than 3.52 in assay [2]; 3.96 in assay [3]; 4.34 in assay [4]; 3.90 in assay [5].

As to `Cc1coc2c3ccc4c(c3c3[nH]c(-c5ccccc5[N+](=O)[O-])nc3c12)CCCC4(C)C`, the pIC50 was less than 3.52 in assay [1]; 3.94 in assay [2]; 4.63 in assay [3]; 3.69 in assay [4]; 4.61 in assay [5].

Turning to `Cc1coc2c3ccc4c(c3c3[nH]c(-c5ccccc5C(F)(F)F)nc3c12)CCCC4(C)C`, the pIC50 in assay [1] was 4.03; in assay [2], 4.21; in assay [3] it was 4.62; in assay [4], 4.59; in assay [5], 4.42.

In the case of `Cc1coc2c3ccc4c(c3c3[nH]c(-c5cccc([N+](=O)[O-])c5)nc3c12)CCCC4(C)C`, the pIC50 was less than 3.52 in assay [1]; less than 3.52 in assay [2]; 4.31 in assay [3]; 4.20 in assay [4]; 4.47 in assay [5].

As for `Cc1coc2c3ccc4c(c3c3[nH]c(-c5ccccc5O)nc3c12)CCCC4(C)C`, the pIC50 in assay [1] was 4.28; in assay [2] it was 4.07; in assay [3] it was 4.69; in assay [4], 5.31; in assay [5] it was 4.58.

On to `Cc1coc2c3ccc4c(c3c3[nH]c(-c5ccc(C(F)(F)F)cc5)nc3c12)CCCC4(C)C`, for which the pIC50 in assay [1] is 4.51; in assay [2], 4.19; in assay [3] it was 4.35; in assay [4], 4.31; in assay [5] it was 4.60.

As to `Cc1coc2c3ccc4c(c3c3[nH]c(-c5cccc(O)c5)nc3c12)CCCC4(C)C`, the pIC50 in assay [1] is 4.48; in assay [2], 4.28; in assay [3], 4.59; in assay [4], 4.74; in assay [5], 4.43.

For `Cc1coc2c1C(=O)C(=O)c1c-2ccc2c1CCCC2(C)C` [TANSHINONE IIA], the pIC50 in assay [1] is 4.11; in assay [2], 3.71; in assay [3], 3.94; in assay [4] it was 4.27; in assay [5] it was 4.18.

Turning to `COc1ccc(-c2nc3c([nH]2)c2c4c(ccc2c2occ(C)c32)C(C)(C)CCC4)cc1`, the pIC50 in assay [1] was 4.08; in assay [2] it was 4.21; in assay [3], 4.68; in assay [4] it was 4.45; in assay [5], 4.86.
